Results reported in article PMC10762718 (RSC Advances, 2024).

What follows are compounds tested on MDA-MB-231 (human breast cancer) cells (assay: MTT cell viability assay, MDA-MB-231). Conditions: MDA-MB-231, 72 h, read-out: Cell viability (%) ±SD.
Type: cell-based
Method in brief: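 MDA-MB-231 cells were grown as a monolayer in DMEM with 10% heat-inactivated FBS and 1% penicillin-streptomycin at 37 °C in humidified CO2, subcultured every third day with trypsin-EDTA, and used before passage 8. Cells were exposed 72 h to 10, 25 and 50 μM. Medium was removed, MTT added for 3 h at 37 °C, formazan dissolved in DMSO and read at 595 nm. Viability is relative to untreated control, triplicates, ±SD. IC50 comes from the viability-versus-concentration plot.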

Structure (SMILES) | viability at 10 µM | viability at 25 µM | viability at 50 µM
CC(=O)OC[C@@H]1O[C@H](n2cc(Cn3ccc4nc(-c5ccc(C)cc5)cc(=O)n43)nn2)[C@@H](OC(C)=O)[C@H](OC(C)=O)[C@H]1OC(C)=O (stereo in doubt) [Compound 22, (2S,3S,4R,5S,6S)-2-(Acetoxymethyl)-6-(4-((7-oxo-5-(p-tolyl)pyrazolo[1,5-a]pyrimidin-1(7H)-yl)methyl)-1H-1,2,3-triazol-1-yl)tetrahydro-2H-pyran-3,4,5-triyl triacetate] | 92.4 ± 5.38% | 87.5 ± 6.74% | 85.4 ± 4.16%
CC(=O)OC[C@@H]1O[C@H](n2cc(Cn3ccc4nc(-c5ccc(Br)cc5)cc(=O)n43)nn2)[C@@H](OC(C)=O)[C@H](OC(C)=O)[C@H]1OC(C)=O (stereo in doubt) [Compound 24, (2S,3S,4R,5S,6S)-2-(Acetoxymethyl)-6-(4-((5-(4-bromophenyl)-7-oxopyrazolo[1,5-a]pyrimidin-1(7H)-yl)methyl)-1H-1,2,3-triazol-1-yl)tetrahydro-2H-pyran-3,4,5-triyl triacetate] | 100 ± 8.01% | 100 ± 8.93% | 98.5 ± 2.89%
CC(=O)OC[C@@H]1O[C@H](n2cc(Cn3ccc4nc(-c5ccc(Cl)cc5)cc(=O)n43)nn2)[C@@H](OC(C)=O)[C@H](OC(C)=O)[C@H]1OC(C)=O (stereo in doubt) [Compound 25, (2S,3S,4R,5S,6S)-2-(Acetoxymethyl)-6-(4-((5-(4-chlorophenyl)-7-oxopyrazolo[1,5-a]pyrimidin-1(7H)-yl)methyl)-1H-1,2,3-triazol-1-yl)tetrahydro-2H-pyran-3,4,5-triyl triacetate] | 98.6 ± 2.25% | 93.2 ± 1.96% | 86.2 ± 9.22%
CC(=O)OC[C@@H]1O[C@H](n2cc(Cn3ccc4nc(-c5ccc(C(F)(F)F)cc5)cc(=O)n43)nn2)[C@@H](OC(C)=O)[C@H](OC(C)=O)[C@H]1OC(C)=O (stereo in doubt) [Compound 27, (2S,3S,4R,5S,6S)-2-(Acetoxymethyl)-6-(4-((7-oxo-5-(4-(trifluoromethyl)phenyl)pyrazolo[1,5-a]pyrimidin-1(7H)-yl)methyl)-1H-1,2,3-triazol-1-yl)tetrahydro-2H-pyran-3,4,5-triyl triacetate] | 93.2 ± 8.51% | 89.8 ± 8.75% | 74.8 ± 7.02%
CC(=O)OC[C@@H]1O[C@H](n2cc(Cn3ccc4nc(-c5ccc(C(C)C)cc5)cc(=O)n43)nn2)[C@@H](OC(C)=O)[C@H](OC(C)=O)[C@H]1OC(C)=O (stereo in doubt) [Compound 28, (2S,3S,4R,5S,6S)-2-(Acetoxymethyl)-6-(4-((5-(4-isopropylphenyl)-7-oxopyrazolo[1,5-a]pyrimidin-1(7H)-yl)methyl)-1H-1,2,3-triazol-1-yl)tetrahydro-2H-pyran-3,4,5-triyl triacetate] | 102 ± 8.51% | 99.1 ± 3.51% | 69.5 ± 17.7%
CC(=O)OC[C@@H]1O[C@H](n2cc(Cn3ccc4nc(-c5ccc6ccccc6c5)cc(=O)n43)nn2)[C@@H](OC(C)=O)[C@H](OC(C)=O)[C@H]1OC(C)=O (stereo in doubt) [Compound 29, (2S,3S,4R,5S,6S)-2-(Acetoxymethyl)-6-(4-((5-(naphthalen-2-yl)-7-oxopyrazolo[1,5-a]pyrimidin-1(7H)-yl)methyl)-1H-1,2,3-triazol-1-yl)tetrahydro-2H-pyran-3,4,5-triyl triacetate] | 89.1 ± 4.09% | 81.5 ± 2.58% | 88.4 ± 7.36%
CC(=O)OC[C@@H]1O[C@H](n2cc(Cn3ccc4nc(-c5ccc(C)cc5)cc(=O)n43)nn2)[C@@H](OC(C)=O)[C@H](OC(C)=O)[C@@H]1OC(C)=O (stereo in doubt) [Compound 31, (2S,3R,4R,5S,6S)-2-(Acetoxymethyl)-6-(4-((7-oxo-5-(p-tolyl)pyrazolo[1,5-a]pyrimidin-1(7H)-yl)methyl)-1H-1,2,3-triazol-1-yl)tetrahydro-2H-pyran-3,4,5-triyl triacetate] | 81.7 ± 8.36% | 88.5 ± 6.73% | 78.8 ± 10.4%
COc1ccc(-c2cc(=O)n3c(ccn3Cc3cn([C@H]4O[C@@H](COC(C)=O)[C@@H](OC(C)=O)[C@@H](OC(C)=O)[C@@H]4OC(C)=O)nn3)n2)cc1 (stereo in doubt) [Compound 32, (2S,3R,4R,5S,6S)-2-(Acetoxymethyl)-6-(4-((5-(4-methoxyphenyl)-7-oxopyrazolo[1,5-a]pyrimidin-1(7H)-yl)methyl)-1H-1,2,3-triazol-1-yl)tetrahydro-2H-pyran-3,4,5-triyl triacetate] | 92.5 ± 9.39% | 86.2 ± 8.63% | 72.5 ± 6.24%
CC(=O)OC[C@@H]1O[C@H](n2cc(Cn3ccc4nc(-c5ccc(Cl)cc5)cc(=O)n43)nn2)[C@@H](OC(C)=O)[C@H](OC(C)=O)[C@@H]1OC(C)=O (stereo in doubt) [Compound 34, (2S,3R,4R,5S,6S)-2-(Acetoxymethyl)-6-(4-((5-(4-chlorophenyl)-7-oxopyrazolo[1,5-a]pyrimidin-1(7H)-yl)methyl)-1H-1,2,3-triazol-1-yl)tetrahydro-2H-pyran-3,4,5-triyl triacetate] | 78.5 ± 2.43% | 76.8 ± 2.43% | 73 ± 2.62%
CC(=O)OC[C@@H]1O[C@H](n2cc(Cn3ccc4nc(-c5ccc(F)cc5)cc(=O)n43)nn2)[C@@H](OC(C)=O)[C@H](OC(C)=O)[C@@H]1OC(C)=O (stereo in doubt) [Compound 35, (2S,3R,4R,5S,6S)-2-(Acetoxymethyl)-6-(4-((5-(4-fluorophenyl)-7-oxopyrazolo[1,5-a]pyrimidin-1(7H)-yl)methyl)-1H-1,2,3-triazol-1-yl)tetrahydro-2H-pyran-3,4,5-triyl triacetate] | 82.4 ± 9.97% | 78.6 ± 10.1% | 75.3 ± 6.17%
CC(=O)OC[C@@H]1O[C@H](n2cc(Cn3ccc4nc(-c5ccc(C(C)C)cc5)cc(=O)n43)nn2)[C@@H](OC(C)=O)[C@H](OC(C)=O)[C@@H]1OC(C)=O (stereo in doubt) [Compound 37, (2S,3R,4R,5S,6S)-2-(Acetoxymethyl)-6-(4-((5-(4-isopropylphenyl)-7-oxopyrazolo[1,5-a]pyrimidin-1(7H)-yl)methyl)-1H-1,2,3-triazol-1-yl)tetrahydro-2H-pyran-3,4,5-triyl triacetate] | 85.2 ± 3.5% | 80.5 ± 8.96% | 78.7 ± 2.56%
CC(=O)OC[C@@H]1O[C@H](n2cc(Cn3ccc4nc(-c5ccc6ccccc6c5)cc(=O)n43)nn2)[C@@H](OC(C)=O)[C@H](OC(C)=O)[C@@H]1OC(C)=O (stereo in doubt) [Compound 38, (2S,3R,4R,5S,6S)-2-(Acetoxymethyl)-6-(4-((5-(naphthalen-2-yl)-7-oxopyrazolo[1,5-a]pyrimidin-1(7H)-yl)methyl)-1H-1,2,3-triazol-1-yl)tetrahydro-2H-pyran-3,4,5-triyl triacetate] | 92 ± 8.31% | 89.6 ± 9.91% | 67.7 ± 10.8%
CC(=O)OC[C@@H]1O[C@H](n2cc(Cn3ccc4nc(-c5ccc6c(c5)OCO6)cc(=O)n43)nn2)[C@@H](OC(C)=O)[C@H](OC(C)=O)[C@@H]1OC(C)=O (stereo in doubt) [Compound 39, (2S,3R,4R,5S,6S)-2-(Acetoxymethyl)-6-(4-((5-(benzo[d][1,3]dioxol-5-yl)-7-oxopyrazolo[1,5-a]pyrimidin-1(7H)-yl)methyl)-1H-1,2,3-triazol-1-yl)tetrahydro-2H-pyran-3,4,5-triyl triacetate] | 101 ± 9.67% | 98.25 ± 0.34% | 97.5 ± 1.88%
CC(=O)OC[C@H]1O[C@H](n2cc(Cn3ccc4nc(-c5ccc(C)cc5)cc(=O)n43)nn2)[C@@H](OC(C)=O)[C@@H](OC(C)=O)[C@@H]1OC(C)=O [Compound 40, (2R,3R,4S,5S,6S)-2-(Acetoxymethyl)-6-(4-((7-oxo-5-(p-tolyl)pyrazolo[1,5-a]pyrimidin-1(7H)-yl)methyl)-1H-1,2,3-triazol-1-yl)tetrahydro-2H-pyran-3,4,5-triyl triacetate] | 99 ± 7.7% | 92.8 ± 7.09% | 91.7 ± 9.12%
CC(=O)OC[C@H]1O[C@H](n2cc(Cn3ccc4nc(-c5ccc(Br)cc5)cc(=O)n43)nn2)[C@@H](OC(C)=O)[C@@H](OC(C)=O)[C@@H]1OC(C)=O [Compound 42, (2R,3R,4S,5S,6S)-2-(Acetoxymethyl)-6-(4-((5-(4-bromophenyl)-7-oxopyrazolo[1,5-a]pyrimidin-1(7H)-yl)methyl)-1H-1,2,3-triazol-1-yl)tetrahydro-2H-pyran-3,4,5-triyl triacetate] | 81.3 ± 7.65% | 78.5 ± 6.58% | 75.5 ± 8.45%
CC(=O)OC[C@H]1O[C@H](n2cc(Cn3ccc4nc(-c5ccc(Cl)cc5)cc(=O)n43)nn2)[C@@H](OC(C)=O)[C@@H](OC(C)=O)[C@@H]1OC(C)=O [Compound 43, (2R,3R,4S,5S,6S)-2-(Acetoxymethyl)-6-(4-((5-(4-chlorophenyl)-7-oxopyrazolo[1,5-a]pyrimidin-1(7H)-yl)methyl)-1H-1,2,3-triazol-1-yl)tetrahydro-2H-pyran-3,4,5-triyl triacetate] | 99.5 ± 10.2% | 95.2 ± 10.6% | 71.4 ± 10.5%
CC(=O)OC[C@H]1O[C@H](n2cc(Cn3ccc4nc(-c5ccc(F)cc5)cc(=O)n43)nn2)[C@@H](OC(C)=O)[C@@H](OC(C)=O)[C@@H]1OC(C)=O [Compound 44, (2R,3R,4S,5S,6S)-2-(Acetoxymethyl)-6-(4-((5-(4-fluorophenyl)-7-oxopyrazolo[1,5-a]pyrimidin-1(7H)-yl)methyl)-1H-1,2,3-triazol-1-yl)tetrahydro-2H-pyran-3,4,5-triyl triacetate] | 98.4 ± 3.62% | 90.1 ± 6.77% | 89.6 ± 6.27%
